The nature of data set [1]: Toxicity in high fat diet-induced C57BL/6J mouse assessed as change in heart morphology at 170 to 340 mg/kg, po administered for 6 weeks by H and E staining-based assay. Particulars: in vivo, 1008 h, dose 170-340 mg/kg. The class given is organism-based. The method in brief: (§1)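 Male C57BL/6J mice, six weeks old, fed a 45%-fat diet (HFD) for 15 weeks; chow-fed mice served as controls. Obese mice were randomized to vehicle (0.1% w/v CMC-Na) or 170 or 340 mg/kg, gavaged daily for 6 weeks while diet continued. Body weight, food intake, organ weights, serum lipids, tissue histology (H&E, Oil red O), liver SREBP blots and liver qPCR followed.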

Data set [2] has as its system Mus musculus. Description: Hypolipidemic activity in high fat diet-fed C57BL/6J mouse assessed as reduction in epididymal fat/body weight ratio at 170 to 340 mg/kg/day, po administered for 6 weeks. The class given is functional, organism-based. Particulars: dose 170-340 mg/kg/day. The method in brief:
as §1

A short description of data set [3]: Cmax in Sprague-Dawley rat at 1 mg/kg, iv measured upto 12 hrs by LC-MS/MS analysis. The class given is ADME, organism-based. The note with it: in vivo. More on the design: route intravenous, dose 1 mg/kg, time <=12. The method in brief:
(§2)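 Six SD rats split into two groups of three, dosed 1 mg/kg IV or 10 mg/kg orally. IV blood drawn at 2, 5, 15, 30 min and 1, 2, 4, 6, 8, 12 h. Oral blood drawn at 5, 15, 30 min and 1, 2, 4, 6, 8, 12, 24 h. Serum drug measured by LC/MS/MS. Parameters are the average of three runs.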

Data set [4] in a line: MRT (0 to infinity) in Sprague-Dawley rat at 10 mg/kg, po measured upto 24 hrs by LC-MS/MS analysis. Format: ADME, organism-based. The note with it: in vivo. The method in brief:
as §2

Data set [5] deals with Mus musculus. Description: Hypoglycemic activity in high fat diet-induced C57BL/6J mouse assessed as improvement in insulin tolerance at 170 to 340 mg/kg, po administered daily for 6 weeks and measured up to 120 mins by ITT method. Format: functional, organism-based. Particulars: dose 170-340 mg/kg. The method in brief: as §1
In data set [6] the test system is Mus musculus. Nature of the data set: Hypoglycemic activity in high fat diet-induced C57BL/6J mouse assessed as improvement in glucose tolerance at 170 to 340 mg/kg, po administered daily for 6 weeks and measured up to 120 mins by OGTT method. Format: functional, organism-based. Particulars: dose 170-340 mg/kg. The method in brief:
as §1

In data set [7] the test system is Mus musculus. Description: […] activity in high fat diet-induced C57BL/6J mouse assessed as reduction in Scd mRNA level in liver at 170 to 340 mg/kg, po administered daily for 6 weeks by qRT-PCR analysis. Format: functional, organism-based. Particulars: dose 170-340 mg/kg. A digest of the protocol:
as §1

Data set [8] concerns Mus musculus. Description: Hypolipidemic activity in high fat diet-induced C57BL/6J mouse assessed as reduction in serum TC level at 170 to 340 mg/kg, po administered daily for 6 weeks. The note with it: dose 170-340 mg/kg. Format: functional, organism-based. The method in brief:
as §1

Data set [9] concerns Mus musculus. Description: Hypolipidemic activity in high fat diet-induced C57BL/6J mouse assessed as reduction in serum TG level at 170 to 340 mg/kg, po administered daily for 6 weeks. The note with it: dose 170-340 mg/kg. Format: functional, organism-based. The method in brief:
as §1

The subject of data set [10] is Mus musculus. Nature of the data set: Hypolipidemic activity in high fat diet-induced C57BL/6J mouse assessed as reduction in SREBPs expression in liver at 170 to 340 mg/kg, po administered daily for 6 weeks by Western blot analysis. The class given is functional, organism-based. The note with it: dose 170-340 mg/kg. The method in brief: as §1
In general terms: A western blot detects proteins with antibodies after separation by electrophoresis.

A short description of data set [11]: Clearance in Sprague-Dawley rat at 10 mg/kg, po measured upto 24 hrs by LC-MS/MS analysis. The class given is ADME, organism-based. Particulars: in vivo. A digest of the protocol: as §2
Data set [12] in a line: AUC (0 to infinity) in Sprague-Dawley rat at 10 mg/kg, po measured upto 24 hrs by LC-MS/MS analysis. More on the design: route oral, dose 10 mg/kg, time <=24. Format: ADME, organism-based. Particulars: in vivo. A digest of the protocol:
(§3)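 Six SD rats split into two groups (n=3 each), dosed once either intravenously at 1 mg/kg or orally at 10 mg/kg. Blood sampled at 2 min–12 h after IV dosing and at 5 min–24 h after oral dosing. Serum drug level measured by LC/MS/MS. AUC0-∞ is the mean of three runs.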

A short description of data set [13]: Toxicity in high fat diet-induced C57BL/6J mouse assessed as reduction in food intake at 170 to 340 mg/kg, po measured every week for 6 weeks. The class given is organism-based. The note with it: in vivo, 1008 h, dose 170-340 mg/kg. The method in brief: as §1
Data set [14] concerns Mus musculus. Description: […] activity in high fat diet-induced C57BL/6J mouse assessed as reduction in LDLR mRNA level in liver at 170 to 340 mg/kg, po administered daily for 6 weeks by qRT-PCR analysis. Format: functional, organism-based. Particulars: dose 170-340 mg/kg. The method in brief:
as §1
Background: In qPCR the cycle at which signal appears reflects the starting amount.

The nature of data set [15]: Tmax in Sprague-Dawley rat at 10 mg/kg, po measured upto 24 hrs by LC-MS/MS analysis. Particulars: in vivo. The class given is ADME, organism-based. A digest of the protocol:
as §2

The nature of data set [16]: Toxicity in high fat diet-induced C57BL/6J mouse assessed as change in spleen morphology at 170 to 340 mg/kg, po administered for 6 weeks by H and E staining-based assay. Format: organism-based. The note with it: in vivo, 1008 h, dose 170-340 mg/kg. The method in brief: as §1
Data set [17] in a line: Half life in Sprague-Dawley rat at 10 mg/kg, po measured upto 24 hrs by LC-MS/MS analysis. Format: ADME, organism-based. Particulars: in vivo. The method in brief: as §2
Data set [18] can be described thus: Toxicity in high fat diet-induced C57BL/6J mouse assessed as change in lung morphology at 170 to 340 mg/kg, po administered for 6 weeks by H and E staining-based assay. Format: organism-based. Particulars: in vivo, 1008 h, dose 170-340 mg/kg. The method in brief:
as §1

Data set [19] is described as follows: AUC (0 to infinity) in Sprague-Dawley rat at 1 mg/kg, iv measured upto 12 hrs by LC-MS/MS analysis. On the set-up: route intravenous, dose 1 mg/kg, time <=12. The note with it: in vivo. The class given is ADME, organism-based. A digest of the protocol: as §3
In data set [20] the test system is Mus musculus. Description: Hypolipidemic activity in high fat diet-induced C57BL/6J mouse assessed as reduction in cell size of WAT at 170 to 340 mg/kg, po administered daily for 6 weeks by H and E staining based assay. The note with it: dose 170-340 mg/kg. Format: functional, organism-based. The method in brief: as §1
The nature of data set [21]: Cmax in Sprague-Dawley rat at 10 mg/kg, po measured upto 24 hrs by LC-MS/MS analysis. The class given is ADME, organism-based. On the set-up: route oral, dose 10 mg/kg, time <=24. Particulars: in vivo. A digest of the protocol:
as §2

Activity calls are given as the source filed them.

By Cmax is commonly meant the highest concentration seen after dosing. For orientation: MRT inf means a mean duration of stay, worked out from the concentration-time curve. For orientation: AUC means the area under the concentration-time curve, a measure of exposure. A high value points to more exposure. Broadly, the Tmax is the time from dosing to the highest level. One may read the half-life as the time needed for the level to fall by half in the phase considered. Low values mean fast loss, high ones slow loss. In general, AUC(0-inf) refers to the area under the concentration-time curve extrapolated to infinity. A high value points to high exposure. With `COc1ccc2c(c1OCC1CCCCC1)CN1CCc3cc4c(cc3C1C2)OCO4` (stereo unspecified), the Activity entry in [1], in data set [13], in data set [16] and in [18] was “Non-Toxic” each time. Besides, the result in the data set with Mus musculus [2], in the data set with Mus musculus [5], in the data set with Mus musculus [6], in the data set on Mus musculus [7], in the data set with Mus musculus [8] and in the data set on Mus musculus [9] was Active. Moreover, the result in the data set with Mus musculus [10], in the data set with Mus musculus [14] and in the data set with Mus musculus [20] was Active. Also, the highest concentration (Cmax) was determined as 901 ng/mL in data set [3] and 428 ng/mL in [21]. Moreover, the MRT inf in data set [4] was 8.03 h. Moreover, in [11], the CL came out at 8.52 mL/min/kg. The molecule further displayed an area under the curve (AUC) in data set [12] of 4290 ng·h/mL. Also, the Tmax in data set [15] came to 6.67 h. For the same molecule, the half-life in data set [17] is 5.36 h. In [19], this molecule showed an AUC(0-inf) of 659 ng·h/mL.

The record behind these values is ChEMBL document CHEMBL4837214, “Design, synthesis, and biological evaluation of novel tetrahydroprotoberberine derivatives to reduce SREBPs expression for the treatment of hyperlipidemia” (Eur J Med Chem, 2021).
